According to ChEMBL document CHEMBL1144887, “Indanylidenes. 1. Design and synthesis of (E)-2-(4,6-difluoro-1-indanylidene)acetamide, a potent, centrally acting muscle relaxant with antiinflammatory and analgesic activity” (J Med Chem, 2003):

What was measured:
Assay type in all cases: functional
[1] = system: Mus musculus; assay: Percent effect profile muscle relaxation at 100 mg/kg by intraperitoneal administration in mouse using Straub-tail (ST) assay; conditions: ip
Procedure, shortened: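 Mouse morphine-induced Straub tail assay, scoring inhibition of sacro-coccygeus dorsalis contraction. Single ip dose of 100 mg/kg; percent effect reported. Compounds above 50% inhibition were then tested orally.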

[2] = system: Rattus norvegicus; assay: Percent inhibition for analgesic activity by trypsin-induced hyperalgesia assay at 20 mg/kg by oral administration in rats.
Procedure, shortened: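 Rat trypsin-induced hyperalgesia (mild analgesia). Percent inhibition at a single oral dose of 20 mg/kg. Each compound tested two or three times; average variation approximately 5%.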

[3] = system: Rattus norvegicus; assay: Antiinflammatory activity in cells by Carrageenan pleurisy assay by oral administration at 20 mg/kg.
Procedure, shortened: (§1)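 Rat carrageenan pleurisy, 3 h. Single oral dose of 20 mg/kg, with separate read-outs for pleural cell counts and edema as percent inhibition. Each compound tested two or three times; average variation approximately 10%.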

[4] = system: Rattus norvegicus; assay: Antiinflammatory activity in edema by Carrageenan pleurisy assay by oral administration at 20 mg/kg.; procedure, shortened: as §1
[5] = system: Mus musculus; assay: Sedation caused by oral administration was estimated using rotarod (RR) assay.
Procedure, shortened: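 Mouse rotorod test for sedation, oral dosing, generally at a minimum of three doses with N = 6 animals per dose group.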

[6] = system: Mus musculus; assay: Effective dose required for muscle relaxation by oral administration in mouse using Straub-tail (ST) assay.
Procedure, shortened: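 Mouse morphine-induced Straub tail assay, scoring inhibition of sacro-coccygeus dorsalis contraction. Dosed ip or po, generally at a minimum of three doses with N = 6 animals per dose group.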

[7] = species: Mus musculus; assay: Ratio of rotarod to Straub-tail activity, which indicates the dose exhibiting muscle relaxant activity versus that producing sedation.
Procedure, shortened: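 Ratio of rotorod ED50 (po) to Straub tail ED50 (po), both measured in mice with oral dosing. Indicates separation between the muscle-relaxant dose and the sedating dose.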

Compound	inhibition in vivo at 100 mg/kg [1] [%]	inhibition in vivo at 20 mg/kg [2] [%]	inhibition in vivo at 20 mg/kg [3] [%]	inhibition in vivo at 20 mg/kg [4] [%]	ED50 [5] [mg/kg]	ED50 [6] [mg/kg]	Ratio [7]
CNC(=O)/C=C1\CCc2cc(Cl)ccc21	50	25	40	44			
O=C(/C=C1\CCc2ccc(F)cc21)NCC1CC1	50		0	21			
O=C(/C=C1\CCc2ccc(F)cc21)NCCO	50	33	42	78			
O=C(/C=C1\CCc2ccc(F)cc21)NC1CC1	100		5	7	62	66	0.9
O=C(/C=C1\CCc2ccc(F)cc21)N1CCC1	33	7	14	0			
NC(=O)/C=C1\CCc2c(Cl)cccc21	67	29	35	58			
O=C(/C=C1\CCc2cc(F)c(F)cc21)NC1CC1	50		30	48			
O=C(/C=C1\CCc2cc(Cl)ccc21)NC1CC1	17		34	29			
O=C(/C=C1\CCc2c(F)cc(F)cc21)NC1CC1	100		38	28	62	62	1
NC(=O)/C=C1\CCc2ccc(Br)cc21	100		38	21		96	
CCN(C)C(=O)/C=C1\CCc2ccc(F)cc21	100	77	20	44		100	
CNC(=O)/C=C1\CCc2ccc(Br)cc21	0	4	44	53			
CC(C)NC(=O)/C=C1\CCc2c(F)cc(F)cc21	100				76	50	1.9
CCCNC(=O)/C=C1\CCc2ccc(F)cc21	100	11	0	36		> 100	
CCNC(=O)/C=C1\CCc2c(F)cc(F)cc21	67	63					
CON(C)C(=O)/C=C1\CCc2ccc(F)cc21	17		6	14			
O=C(/C=C1\CCc2ccc(F)cc21)N1CCOCC1	100		7	31		90	
CCN(C)C(=O)/C=C1\CCc2c(F)cc(F)cc21	100				73	56	1.3
O=C(/C=C1\CCc2ccc(F)cc21)N1CCCC1	33	10	10	18			
COc1ccc2c(c1)CC/C2=C\C(N)=O	17	13	18	25			
O=C(/C=C1\CCc2ccc(Cl)cc21)NC1CC1	50						
CNC(=O)/C=C1\CCc2ccc(Cl)cc21	16	17	0	25			
O=C(/C=C1\CCc2ccc(Br)cc21)NC1CC1	33		29	4			
